Data published in ChEMBL document CHEMBL1136138, “HIV protease inhibitors with picomolar potency against PI-Resistant HIV-1 by extension of the P3 substituent” (Bioorg Med Chem Lett, 2003).

How the values were obtained:
[1] = Oral bioavailability in dog (dose 10 mg/kg); type: ADME, organism-based, Canis lupus familiaris; conditions: in vivo
[2] = target: Cytochrome P450 2C9 (Homo sapiens, UniProt P11712); experiment: In vitro inhibition of human liver microsome Cytochrome P450 2C9; type: ADME, microsomes
Cytochrome P450 2C9, sequence (P11712 whole entry): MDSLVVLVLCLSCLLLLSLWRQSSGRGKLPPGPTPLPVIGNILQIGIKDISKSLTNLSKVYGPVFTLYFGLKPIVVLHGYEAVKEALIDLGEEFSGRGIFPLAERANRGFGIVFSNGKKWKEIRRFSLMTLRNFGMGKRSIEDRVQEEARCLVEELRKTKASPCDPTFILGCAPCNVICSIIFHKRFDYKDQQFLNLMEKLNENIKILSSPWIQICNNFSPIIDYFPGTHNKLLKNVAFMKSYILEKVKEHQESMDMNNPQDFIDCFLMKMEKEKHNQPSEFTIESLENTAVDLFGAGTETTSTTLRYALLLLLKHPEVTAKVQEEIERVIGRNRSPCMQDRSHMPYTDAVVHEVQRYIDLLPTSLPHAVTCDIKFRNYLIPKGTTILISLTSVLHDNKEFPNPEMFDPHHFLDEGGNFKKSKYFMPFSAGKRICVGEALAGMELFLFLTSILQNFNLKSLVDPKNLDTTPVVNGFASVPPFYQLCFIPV

[3] = test system: Canis familiaris; experiment: (§1) Plasma clearance after peroral administration at 10 mpk in dog; type: ADME, organism-based, Canis lupus familiaris; conditions: in vivo, po, 10 mg/kg
[4] = test system: MT4; experiment: Compound was tested for their ability to inhibit spread of wild-type NL4-3 viral infection in MT-4 human T-lymphoidcell; type: functional; conditions: read-out: CIC95
Summary of the method: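 Viral spread assay in MT4 human T-lymphoid cells infected with a viral construct derived from wild-type NL4-3. The read-out is CIC95, the concentration that blocks 95% of the spread of infection. Values marked ≤ or ≥ are the lowest or highest concentrations tested.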

[5] = test system: MT4; experiment: Compound was tested for their ability to inhibit spread of PI-resistant HIV-1 (strain V-60C) viral infection in MT-4 human T-lymphoidcell; type: functional; conditions: read-out: CIC95
Summary of the method: (§2)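 Spread of infection was measured in MT4 human T-lymphoid cells infected with viral constructs derived from the resistant clinical strains. The value is CIC95, the concentration that inhibits 95% of viral spread. "≤" and "≥" values are the lowest and highest concentrations tested.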

[6] = target: T1, Human immunodeficiency virus type 1 protease (Human immunodeficiency virus 1, UniProt Q72874); experiment: Inhibitory activity against HIV-1 Protease from PI-resistant HIV-1 (strain Q-18C)
[7] = test system: Canis familiaris; experiment: (§3) Area under curve was determine after peroral administration at 10 mpk in dog; type: ADME, organism-based, Canis lupus familiaris; conditions: in vivo, po, 10 mg/kg
[8] = test system: MT4; experiment: Compound was tested for their ability to inhibit spread of PI-resistant HIV-1 (strain K-60C) viral infection in MT-4 human T-lymphoidcell; type: functional; conditions: read-out: CIC95; summary of the method: as §2
[9] = target: T1, Human immunodeficiency virus type 1 protease; experiment: Inhibitory activity against HIV-1 Protease from PI-resistant HIV-1 (strain K-60C)
[10] = target: Cytochrome P450 3A4 (Homo sapiens, UniProt P08684); experiment: In vitro inhibition of human liver microsome Cytochrome P450 3A4
Cytochrome P450 3A4, sequence (P08684 whole entry): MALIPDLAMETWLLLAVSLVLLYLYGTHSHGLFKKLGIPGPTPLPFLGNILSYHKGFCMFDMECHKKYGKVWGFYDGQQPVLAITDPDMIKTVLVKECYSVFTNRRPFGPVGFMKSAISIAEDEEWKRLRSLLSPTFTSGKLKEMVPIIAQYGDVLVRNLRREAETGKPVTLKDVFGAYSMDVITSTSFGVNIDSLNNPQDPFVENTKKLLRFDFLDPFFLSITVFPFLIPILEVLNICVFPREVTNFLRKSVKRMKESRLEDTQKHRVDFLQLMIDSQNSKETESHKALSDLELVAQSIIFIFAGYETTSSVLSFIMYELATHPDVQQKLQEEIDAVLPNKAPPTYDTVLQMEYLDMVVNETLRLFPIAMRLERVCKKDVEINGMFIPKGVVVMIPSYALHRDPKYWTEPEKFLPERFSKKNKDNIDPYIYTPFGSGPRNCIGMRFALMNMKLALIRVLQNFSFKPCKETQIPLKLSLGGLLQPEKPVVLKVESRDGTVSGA

[11] = target: Cytochrome P450 2D6 (Homo sapiens, UniProt P10635); experiment: In vitro inhibition of human liver microsome Cytochrome P450 2D6; type: ADME, microsomes
Cytochrome P450 2D6, sequence (P10635 whole entry): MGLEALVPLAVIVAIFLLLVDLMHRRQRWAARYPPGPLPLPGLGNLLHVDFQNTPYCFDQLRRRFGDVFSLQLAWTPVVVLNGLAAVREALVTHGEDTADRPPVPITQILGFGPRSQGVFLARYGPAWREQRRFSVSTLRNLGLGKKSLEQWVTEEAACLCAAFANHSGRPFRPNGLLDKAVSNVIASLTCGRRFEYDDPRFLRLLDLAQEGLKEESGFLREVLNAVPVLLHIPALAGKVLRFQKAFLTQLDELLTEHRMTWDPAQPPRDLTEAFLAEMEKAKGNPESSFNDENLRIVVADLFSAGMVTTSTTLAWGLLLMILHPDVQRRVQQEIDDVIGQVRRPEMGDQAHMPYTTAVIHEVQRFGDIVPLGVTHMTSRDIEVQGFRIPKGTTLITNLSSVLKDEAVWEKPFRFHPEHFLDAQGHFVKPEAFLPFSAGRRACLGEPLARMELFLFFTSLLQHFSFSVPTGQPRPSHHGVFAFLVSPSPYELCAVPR

[12] = test system: MT4; experiment: Compound was tested for their ability to inhibit spread of PI-resistant HIV-1 (strain Q-18C) viral infection in MT-4 human T-lymphoidcell; type: functional; conditions: read-out: CIC95; summary of the method: as §2
[13] = Cmax was determine after peroral administration at 10 mpk in dog; type: ADME, organism-based, Canis lupus familiaris; set-up: dose 10 mpk, route oral; conditions: in vivo, po, 10 mg/kg
[14] = target: T1, Human immunodeficiency virus type 1 protease; experiment: Inhibitory activity against HIV-1 Protease from PI-resistant HIV-1 (strain V-18C)
[15] = In vitro intrinsic clearance in human liver microsome; type: ADME; conditions: liver microsomes
[16] = Half life period was determine after peroral administration at 10 mpk in dog; type: ADME, organism-based, Canis lupus familiaris; conditions: in vivo, po, 10 mg/kg
[17] = (§4) Area under curve was determine after peroral administration at 5 mpk in dog; type: ADME, organism-based, Canis lupus familiaris; conditions: in vivo, po, 5 mg/kg
[18] = Plasma clearance after peroral administration at 5 mg/kg in dog; type: ADME, organism-based, Canis lupus familiaris; set-up: dose 5 mg/kg, route oral; conditions: po, read-out: Clp
[19] = Oral bioavailability in dog (dose 5 mg/kg); type: ADME, organism-based, Canis lupus familiaris; conditions: in vivo
[20] = target: T1, Human immunodeficiency virus type 1 protease; experiment: Inhibitory activity against HIV-1 Protease from wild-type NL4-3 virus
[21] = Cmax was determine after peroral administration at 5 mg/kg in dog; type: ADME, organism-based, Canis lupus familiaris; set-up: dose 5 mg/kg, route oral; conditions: in vivo, po
[22] = Half life period was determine after peroral administration at 5 mpk in dog; type: ADME, organism-based, Canis lupus familiaris; conditions: in vivo, po, 5 mg/kg
[23] = test system: Canis familiaris; experiment: Plasma clearance after peroral administration at 5 mpk in dog; type: ADME, organism-based, Canis lupus familiaris; conditions: in vivo, po, 5 mg/kg
[24] = test system: Canis familiaris; experiment: as §4; type: ADME, organism-based, Canis lupus familiaris; conditions: in vivo, po, 5 mg/kg
[25] = Cmax was determine after peroral administration at 10 mpk in Rhesus; type: ADME, organism-based; set-up: dose 10 mpk, route oral; conditions: cercopithecidae, in vivo, po, 10 mg/kg
[26] = Area under curve was determine after peroral administration at 10 mpk in Rhesus; type: ADME; conditions: cercopithecidae, in vivo, po, 10 mg/kg
[27] = Plasma clearance after peroral administration at 10 mpk in Rhesus; type: ADME, organism-based; conditions: cercopithecidae, po, 10 mg/kg, read-out: Clp
[28] = Oral bioavailability after peroral administration at 5 mpk in Dog; type: ADME, organism-based, Canis lupus familiaris; conditions: in vivo, 5 mg/kg
[29] = Oral bioavailability in Rhesus monkey (dose 10 mg/kg p.o.); type: ADME, organism-based, Macaca mulatta; conditions: in vivo
[30] = Half life period was determine after peroral administration at 10 mpk in Rhesus; type: ADME, organism-based; conditions: cercopithecidae, in vivo, po, 10 mg/kg
[31] = Cmax was determine after peroral administration at 5 mpk in dog; type: ADME, organism-based, Canis lupus familiaris; set-up: dose 5 mpk, route oral; conditions: in vivo, po, 5 mg/kg
[32] = as §1; type: ADME, organism-based, Canis lupus familiaris; conditions: plasma, po, 10 mg/kg, read-out: Clp
[33] = as §3; type: ADME, organism-based, Canis lupus familiaris; conditions: in vivo, po, 10 mg/kg
[34] = test system: MT4; experiment: Compound was testedm for their ability to inhibit spread of PI-resistant HIV-1 (strain V-60C) viral infection in MT-4 human T-lymphoidcell; type: functional; conditions: read-out: CIC95; summary of the method: as §2

Compound | bioavailability [1] [%] | IC50 [2] [nM] | IC95 [4] [nM] | IC95 [5] [nM] | IC50 [6] [nM] | IC95 [8] [nM] | IC50 [9] [nM] | IC50 [10] [nM] | IC50 [11] [nM] | IC95 [12] [nM] | IC50 [14] [nM] | CLint scaled [15] [mL/min/kg] | half-life [16] [min] | bioavailability [19] [%] | IC50 [20] [nM] | Cmax [21] [µM] | half-life [22] [min] | Clp [23] [mL/min/kg] | AUC [24] [µM·h] | further results
O=C(N[C@H]1c2ccccc2OC[C@H]1O)[C@H](Cc1ccccc1)C[C@H](O)CN1CCN(Cc2ccc(-c3ccccn3)o2)C[C@H]1C(=O)NCC(F)(F)F | 4 | > 30000 | ≤ 8 | 15 | 0.4 | 31 | 0.5 | 5200 | 29600 | 15 | 0.7 | 655 | 50 |  |  |  |  |  |  | Clp [3]: 33.5 mL/min/kg; AUC [7]: 0.4 µM·h; Cmax [13]: 0.9 µM
CC(C)(c1cc2cnccc2o1)N1CCN(C[C@@H](O)C[C@@H](Cc2ccccc2)C(=O)N[C@H]2c3ccccc3OC[C@H]2O)[C@H](C(=O)NCC(F)(F)F)C1 |  |  | ≤ 8 | 62 | 1.6 | 250 | 5.8 |  |  | 62 | 5.2 |  |  |  |  |  |  |  |  | 
O=C(N[C@H]1c2ccccc2OC[C@H]1O)[C@H](Cc1ccccc1)C[C@H](O)CN1CCN(Cc2ccc(-c3ccncc3)o2)C[C@H]1C(=O)NCC(F)(F)F |  | 5500 | ≤ 8 | 31 | 0.8 | 15 | 0.6 | 320 | 530 | 31 | 1.3 | 133 |  | 55 | 0.08 | 5.3 | 60 |  |  | AUC [17]: 2.6 µM·h; CL/F [18]: 24.5 mL/min/kg
CC(C)(c1ccc(-c2ccncc2)o1)N1CCN(C[C@@H](O)C[C@@H](Cc2ccccc2)C(=O)N[C@H]2c3ccccc3OC[C@H]2O)[C@H](C(=O)NCC(F)(F)F)C1 |  | 410 | ≤ 8 | 12 | 0.1 |  | 0.3 | 10 | 360 |  | 1.2 | 19 |  |  | 0.05 |  | 70 | 22.5 | 11.3 | Cmax [25]: 4.4 µM; AUC [26]: 9.9 µM·h; CL/F [27]: 20.4 mL/min/kg; bioavailability [28]: 100%; bioavailability [29]: 90%; half-life [30]: 91 min; Cmax [31]: 7.3 µM
CC(C)(C)NC(=O)[C@@H]1CN(Cc2cccnc2)CCN1C[C@@H](O)C[C@@H](Cc1ccccc1)C(=O)N[C@H]1c2ccccc2C[C@H]1O.O | 72 |  | 50 | > 1000 |  | > 1000 |  |  |  | > 1000 |  |  | 28 |  |  |  |  |  |  | CL/F [32]: 16 mL/min/kg; AUC [33]: 12.5 µM·h
O=C(N[C@H]1c2ccccc2OC[C@H]1O)[C@H](Cc1ccccc1)C[C@H](O)CN1CCN(Cc2ccc(-c3cccnc3)o2)C[C@H]1C(=O)NCC(F)(F)F |  | > 30000 | ≤ 8 |  |  | 15 | 0.3 | 440 | 6400 |  | 0.7 | 233 |  | 2 | 0.03 | 0.2 | 41 | 25.2 | 0.1 | IC95 [34]: 15 nM
